The results in this text go back to ChEMBL document CHEMBL1158610, “5-arylamino-1,2,4-triazin-6(1H)-one CRF1 receptor antagonists” (Bioorg Med Chem Lett, 2010).

One may read the IC50 as the point on the concentration scale where inhibition reaches its midpoint.

In data set [1] the target is T1, Corticotropin-releasing factor receptor 1 (Rattus norvegicus, UniProt P35353).
T1 sequence (P35353 whole entry): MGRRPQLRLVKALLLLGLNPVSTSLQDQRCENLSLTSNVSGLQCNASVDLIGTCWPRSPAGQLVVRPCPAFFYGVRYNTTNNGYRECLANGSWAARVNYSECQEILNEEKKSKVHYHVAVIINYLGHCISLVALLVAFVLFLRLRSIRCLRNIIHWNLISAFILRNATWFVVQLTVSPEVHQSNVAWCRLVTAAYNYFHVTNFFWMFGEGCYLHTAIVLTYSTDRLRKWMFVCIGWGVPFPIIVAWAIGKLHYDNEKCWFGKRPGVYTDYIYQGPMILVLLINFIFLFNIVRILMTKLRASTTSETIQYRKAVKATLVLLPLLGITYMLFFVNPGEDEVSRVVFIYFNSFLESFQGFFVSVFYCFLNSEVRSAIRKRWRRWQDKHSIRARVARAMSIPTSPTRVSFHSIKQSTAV
The data set can be described thus: Displacement of [125I]Tyr-ovine CRF from rat CRF1 receptor. The essentials: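 Rat frontal cortex homogenate; inhibition of specific [¹²⁵I]Tyr-ovine-CRF binding measured across a titration of test compound to give IC50. Values are means of three experiments, with standard deviation.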
On the technique in general: Displacement assays read how much labelled ligand stays bound in the presence of the test substance.

The target of data set [2] is T2, Corticotropin-releasing factor receptor 1 (Rattus norvegicus) (UniProt P35353).
T2 sequence (whole entry): T1 sequence (P35353 whole entry)
The data set can be described thus: Displacement of [125]sauvagin from CRF1 receptor in rat parietal cortex.

The subject of data set [3] is Liver microsomes. As to the kind of experiment: Metabolic stability in human liver microsome assessed as compound remaining. It is filed as ADME.
For data set [4], the system named is Liver microsomes. As to the kind of experiment: Metabolic stability in rat liver microsome assessed as compound remaining. It counts as ADME.

`CCC(C1CC1)n1nc(C)nc(Nc2cc(C)c(OC)cc2C)c1=O` (configuration not stated) displayed an IC50 in data set [1] of 0.89 nM. The same molecule displayed an Activity in data set [2] of 64%. Regarding `Cc1cn([C@H](C)C2CC2)c(=O)c(Nc2c(Cl)cc(OC(F)F)cc2Cl)n1`, the Stability in the data set on Liver microsomes [3] worked out at 71%; in the data set with Liver microsomes [4], 12%. As to `Cc1nc(Nc2cc(C(F)(F)F)c(C#N)cc2Cl)c(=O)n(C(C)C2CC2)n1` (configuration not stated), in data set [1], the IC50 turned out to be 3300 nM. On the same count and under the same terms, under `COCC(C1CC1)n1nc(C)nc(Nc2ccc(OC)nc2C(F)(F)F)c1=O` (configuration not stated) stands 3.7 nM; under `CCOc1ccc(Nc2nc(C)nn([C@@H](C)C3CC3)c2=O)c(C(F)(F)F)n1`, 23 nM. Same read-out and setting: under `CCOc1ccc(Nc2nc(C)nn([C@@H](COC)C3CC3)c2=O)c(C(F)(F)F)n1` stands 2.4 nM. As for `CCOc1ccc(Nc2nc(C)nn(C(COC)C3CC3)c2=O)c(C(F)(F)F)n1` (configuration not stated), in data set [1], the IC50 came out at 3 nM. For the same molecule, in data set [2], the Activity amounted to 46%. Regarding `Cc1nc(Nc2c(Cl)cc(C(F)(F)F)cc2Cl)c(=O)n(C(C)C2CC2)n1` (configuration not stated), in data set [1], the IC50 was found to be 14 nM. Same read-out and setting: the result for `CCC(C1CC1)n1nc(C)nc(Nc2c(Cl)cc(C(F)(F)F)cc2Cl)c1=O` (configuration not stated) reads 6.3 nM. Still for that read-out and setting: under `COC[C@@H](C1CC1)n1nc(C)nc(Nc2c(Cl)cc(OC)cc2Cl)c1=O` stands 69 nM. In data set [1], `COc1ccc(Nc2nc(C)nn([C@H](C)C3CC3)c2=O)c(C(F)(F)F)n1` had an IC50 of 3.5 nM. The values for the Stability in the data set with Liver microsomes [3] and in the data set on Liver microsomes [4] were 85% and 37%, respectively.

Regarding `COCC(C1CC1)n1nc(C)nc(Nc2c(C)cc(OC)cc2C)c1=O` (configuration not stated), the 50% inhibitory concentration (IC50) in data set [1] amounted to 51 nM.

In data set [1], `COCC(C1CC1)n1nc(C)nc(Nc2c(Cl)cc(OC)cc2Cl)c1=O` (configuration not stated) gave an IC50 of 6.3 nM.

Regarding `Cc1nc(Nc2c(Cl)cc(C#N)c(Cl)c2Cl)c(=O)n(C(C)C2CC2)n1` (configuration not stated), the IC50 in data set [1] was determined as 10 nM. Same read-out and setting: the result for `COc1cc(Cl)c(Nc2nc(C)nn([C@@H](C)C3CC3)c2=O)c(Cl)c1` reads 7.5 nM; that for `COCC(C1CC1)n1nc(C)nc(Nc2c(Cl)cc(OC(F)F)cc2Cl)c1=O` (configuration not stated), 6.3 nM; that for `COc1cc(C)c(Nc2nc(C)nn(C(C)C3CC3)c2=O)c(C)c1` (configuration not stated), 68 nM. Same read-out and setting: under `CCC(C1CC1)n1nc(C)nc(Nc2cc(C)c(OC)nc2C)c1=O` (configuration not stated) stands 6.5 nM; under `COCC(C1CC1)n1nc(C)nc(Nc2cc(C)c(OC(F)F)nc2C)c1=O` (configuration not stated), 1.1 nM. On the same count and under the same terms, the result for `CCOc1ccc(Nc2nc(C)nn(C(CC)C3CC3)c2=O)c(C(F)(F)F)n1` (configuration not stated) reads 3.6 nM; that for `COc1cc(Cl)c(Nc2nc(C)nn(C(C)C3CC3)c2=O)c(Cl)c1` (configuration not stated), 15 nM; that for `COC[C@H](C1CC1)n1nc(C)nc(Nc2c(Cl)cc(OC)cc2Cl)c1=O`, 7.2 nM. Take `CCC(C1CC1)n1nc(C)nc(Nc2c(Cl)cc(OC(F)F)cc2Cl)c1=O` (configuration not stated): the IC50 in data set [1] was 2.1 nM. Turning to `COCC(C1CC1)n1nc(C)nc(Nc2c(Cl)cc(OC(F)(F)F)cc2Cl)c1=O` (configuration not stated), in data set [1], the IC50 turned out to be 11 nM. Molecule `Cc1nc(Nc2c(Cl)cc(OC(F)(F)F)cc2Cl)c(=O)n(C(C)C2CC2)n1` (configuration not stated) registered a concentration for half-maximal inhibition (IC50) in data set [1] of 39 nM.

Turning to `Cc1nc(Nc2c(C)cc(Cl)cc2Cl)c(=O)n(C(C)C2CC2)n1` (configuration not stated), the IC50 in data set [1] stood at 33 nM.

As for `COCC(C1CC1)n1nc(C)nc(Nc2cc(C)c(OC)nc2C)c1=O` (configuration not stated), the 50% inhibitory concentration (IC50) in data set [1] is 20 nM. In data set [1], `COc1ccc(Nc2nc(C)nn([C@@H](C)C3CC3)c2=O)c(C(F)(F)F)n1` yielded an IC50 of 12 nM. In data set [1], `COc1cc(Nc2nc(C)nn(C(C)C3CC3)c2=O)c(C)cc1C#N` (configuration not stated) registered a half-inhibitory concentration (IC50) of 94 nM. The molecule `Cc1nc(Nc2c(Cl)cc(OC(F)F)cc2Cl)c(=O)n([C@@H](C)C2CC2)n1` returned an IC50 in data set [1] of 7.2 nM. On the same count and under the same terms, under `COc1cc(Cl)c(Nc2nc(C)nn([C@H](C)C3CC3)c2=O)c(Cl)c1` stands 8.3 nM; under `COC[C@@H](C1CC1)n1nc(C)nc(Nc2ccc(OC)nc2C(F)(F)F)c1=O`, 2.3 nM; under `CCC(C1CC1)n1nc(C)nc(Nc2cc(C)c(C#N)cc2C)c1=O` (configuration not stated), 9.3 nM.

In turn, `CCOc1ccc(Nc2nc(C)nn(C(C)C3CC3)c2=O)c(C(F)(F)F)n1` (configuration not stated) had a concentration for half-maximal inhibition (IC50) in data set [1] of 12 nM. Same read-out and setting: the result for `CCC(C1CC1)n1nc(C)nc(Nc2cc(C)c(OC)nc2C(F)(F)F)c1=O` (configuration not stated) reads 2.7 nM; that for `COc1nc(C)c(Nc2nc(C)nn(C(C)C3CC3)c2=O)cc1C` (configuration not stated), 26 nM; that for `Cc1nc(Nc2cc(C)c(C#N)cc2C)c(=O)n(C(C)C2CC2)n1` (configuration not stated), 60 nM. Same read-out and setting: under `COC[C@H](C1CC1)n1nc(C)nc(Nc2cc(C)c(OC(F)F)nc2C)c1=O` stands 6.5 nM. The same measure, in the same setting: under `Cc1nc(Nc2c(Cl)cc(C(F)(F)F)nc2Cl)c(=O)n(C(C)C2CC2)n1` (configuration not stated) stands 260 nM; under `CCOc1ccc(Nc2nc(C)nn([C@H](C)C3CC3)c2=O)c(C(F)(F)F)n1`, 8.6 nM. With `CCOc1cc(C)c(Nc2nc(C)nn(C(C)C3CC3)c2=O)cc1C` (configuration not stated), the IC50 in data set [1] was found to be 28 nM. This IC50 is about 3.3-fold higher than that of the molecule before.

`Cc1nc(Nc2c(Cl)cc(S(C)(=O)=O)cc2Cl)c(=O)n(C(C)C2CC2)n1` (configuration not stated) displayed an IC50 in data set [1] of 20 nM. Still for that read-out and setting: the result for `COC[C@H](C1CC1)n1nc(C)nc(Nc2ccc(OC)nc2C(F)(F)F)c1=O` reads 15 nM.

The molecule `Cc1nc(Nc2c(Cl)cc(OC(F)F)cc2Cl)c(=O)n([C@H](C)C2CC2)n1` displayed an IC50 in data set [1] of 13 nM.

The molecule `CCC(C1CC1)n1nc(C)nc(Nc2ccc(OC)nc2C(F)(F)F)c1=O` (configuration not stated) displayed an IC50 in data set [1] of 3.7 nM.

Molecule `Cc1cc(C)c(Nc2nc(C)nn(C(C)C3CC3)c2=O)c(C)c1` (configuration not stated) returned an IC50 in data set [1] of 19 nM. As for `COCC(C1CC1)n1nc(C)nc(Nc2c(Cl)cc(C(F)(F)F)cc2Cl)c1=O` (configuration not stated), the concentration for half-maximal inhibition (IC50) in data set [1] was determined as 11 nM. On the same count and under the same terms, under `COc1ccc(Nc2nc(C)nn(C(C)C3CC3)c2=O)c(C(F)(F)F)n1` (configuration not stated) stands 6.7 nM. The same measure, in the same setting: under `COC[C@@H](C1CC1)n1nc(C)nc(Nc2c(Cl)cc(OC(F)F)cc2Cl)c1=O` stands 23 nM; under `COc1cc(C)c(Nc2nc(C)nn(C(C)C3CC3)c2=O)cc1C` (configuration not stated), 5 nM; under `CCC(C1CC1)n1nc(C)nc(Nc2cc(OC)c(C#N)cc2C)c1=O` (configuration not stated), 13 nM.

In data set [1], `Cc1nc(Nc2cc(Cl)c(C#N)cc2Cl)c(=O)n(C(C)C2CC2)n1` (configuration not stated) gave an IC50 of 270 nM. The molecule `CCOc1ccc(Nc2nc(C)nn([C@H](COC)C3CC3)c2=O)c(C(F)(F)F)n1` came in with an IC50 in data set [1] of 27 nM. This IC50 lies about 10-fold lower than the previous one. Still for that read-out and setting: the result for `COc1nc(C)c(Nc2nc(C)nn(C(C)C3CC3)c2=O)c(OC)n1` (configuration not stated) reads 1100 nM; that for `Cc1nc(Nc2c(Cl)cc(OC(F)F)cc2Cl)c(=O)n(C(C)C2CC2)n1` (configuration not stated), 9.9 nM. Same read-out and setting: under `COC[C@@H](C1CC1)n1nc(C)nc(Nc2cc(C)c(OC(F)F)nc2C)c1=O` stands 1.1 nM; under `COC[C@H](C1CC1)n1nc(C)nc(Nc2c(Cl)cc(OC(F)F)cc2Cl)c1=O`, 4.4 nM.
